We go through ten compounds from ChEMBL document CHEMBL1122599, “Antiinflammatory activity of 5,6-diaryl-2,3-dihydroimidazo[2,1-b]thiazoles. Isomeric 4-pyridyl and 4-substituted phenyl derivatives” (1984).

The test system of test [1] is Rattus norvegicus. Briefly: Adjuvant arthritic activity in rat injected leg on day 3 tested at 50 mg/kg perorally. Type of test: functional. The settings on record: 72 h, route oral. In short, it runs like this: (§1)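 Rats received oral doses daily from the day of adjuvant injection for 17 days, skipping days 4, 5, 11 and 12. Leg volumes were compared with those of an arthritic vehicle-control group. Significance was judged by Student's t test.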

Test [2] relates to Rattus norvegicus. The experiment in a line: Adjuvant arthritic activity in rat uninjected leg on day 16 tested at 50 mg/kg perorally. Type of test: functional. The note with it: 384 h, route oral. Summed up: as §1
Test [3] deals with Rattus norvegicus. Briefly: Adjuvant arthritic activity in rat injected leg on day 16 tested at 50 mg/kg perorally. Type of test: functional. The settings on record: 384 h, route oral. Summed up:
as §1

Test [4] concerns Mus musculus. Briefly: Cutaneous oxazolone induced contact sensitivity in mouse and percent stimulation in right hind paw was determined at a dose 25 mg/kg perorally. The note with it: route oral.
Test [5] deals with Rattus norvegicus. Briefly: Adjuvant arthritic activity in rat uninjected leg on day 16 tested at 50 mg/kg perorally. The class given is functional. The note with it: 384 h, route oral. Summed up: as §1
The test system of test [6] is Rattus norvegicus. The experiment in a line: Adjuvant arthritic activity in rat injected leg on day 16 tested at 20 mg/kg perorally. Type of test: functional. The settings on record: 384 h, route oral. In short, it runs like this:
as §1

Test [7] deals with Mus musculus. The experiment in a line: Cutaneous oxazolone induced contact sensitivity in mouse and percent stimulation in right hind paw was determined at a dose 20 mg/kg perorally. The settings on record: route oral.
The test system of test [8] is Rattus norvegicus. The experiment in a line: Adjuvant arthritic activity in rat uninjected leg on day 16 tested at 20 mg/kg perorally. The settings on record: 384 h, route oral. Type of test: functional. In short, it runs like this:
as §1

Test [9] deals with Mus musculus. The experiment in a line: Cutaneous oxazolone induced contact sensitivity in mouse and percent stimulation in right hind paw was determined at a dose 25 mg/kg perorally. The settings on record: route oral.
In test [10] the test system is Rattus norvegicus. The experiment in a line: Adjuvant arthritic activity in rat injected leg on day 3 tested at 50 mg/kg perorally. The class given is functional. The note with it: 72 h, route oral. In short, it runs like this: as §1
Test [11] has as its system Rattus norvegicus. The experiment in a line: Adjuvant arthritic activity in rat injected leg on day 16 tested at 50 mg/kg perorally. The class given is functional. The settings on record: 384 h, route oral. Summed up:
as §1

On to `COc1ccc(-c2nc3n(c2-c2ccncc2)CCS3)cc1`, for which the values for the inhibition in vivo at 50 mg/kg in the test on Rattus norvegicus [1], with Rattus norvegicus [2] and in the test on Rattus norvegicus [3] were 15%, 21% and 20%, respectively. In addition, the Stimulation in the test on Mus musculus [4] is given as 59%.
Turning to `CSc1ccc(-c2c(-c3ccncc3)nc3n2CCS3)cc1`, the inhibition in vivo at 50 mg/kg is 7% in the test with Rattus norvegicus [1], -18% in the test with Rattus norvegicus [5] and 8% in the test with Rattus norvegicus [3]. The Stimulation in the test with Mus musculus [4] is 19%.
Regarding `CSc1ccc(-c2nc3n(c2-c2ccncc2)CCS3)cc1`, the inhibition in vivo at 50 mg/kg is 16% in the test on Rattus norvegicus [1], 16% with Rattus norvegicus [2] and 12% in the test with Rattus norvegicus [3]. Moreover, in the test on Mus musculus [4], the Stimulation amounted to 19%.
`Fc1ccc(-c2c(-c3ccncc3)nc3n2CCS3)cc1`: the inhibition in vivo at 50 mg/kg was -2% with Rattus norvegicus [1], -9% in the test on Rattus norvegicus [2] and 4% with Rattus norvegicus [3]. The Stimulation with Mus musculus [4] was found to be 15%.
Consider `C[C@]12C=CC(=O)C=C1CC[C@@H]1[C@@H]2[C@@H](O)C[C@@]2(C)[C@H]1CC[C@]2(O)C(=O)CO` [PREDNISOLONE], for which, in the test on Rattus norvegicus [1], the inhibition in vivo at 50 mg/kg was 28%. The inhibition in vivo at 20 mg/kg in the test with Rattus norvegicus [6] was found to be 42%; in the test with Rattus norvegicus [8], 54%. Besides, the Stimulation with Mus musculus [7] was -12%.
As for `c1ccc([C@H]2CN3CCSC3=N2)cc1` [LEVAMISOLE], the inhibition in vivo at 50 mg/kg was 0% with Rattus norvegicus [1], 1% in the test on Rattus norvegicus [2] and -2% in the test with Rattus norvegicus [3]. Moreover, the Stimulation in the test on Mus musculus [4] came out at 230%.
In the case of `COc1ccc(-c2nc3n(c2-c2ccc(OC)cc2)CCS3)cc1`, the Stimulation with Mus musculus [9] stood at 194%. The values for the inhibition in vivo at 50 mg/kg with Rattus norvegicus [10], in the test on Rattus norvegicus [5] and with Rattus norvegicus [11] were 25%, 29% and 36%, respectively.
For the compound `COc1ccc(-c2c(-c3ccncc3)nc3n2CCS3)cc1`, the inhibition in vivo at 50 mg/kg in the test with Rattus norvegicus [1] is 0%; in the test on Rattus norvegicus [5], -37%; with Rattus norvegicus [3], 1%. The Stimulation with Mus musculus [4] turned out to be 42%.
As for `c1cc(-c2nc3n(c2-c2ccncc2)CCS3)ccn1`, the inhibition in vivo at 50 mg/kg in the test on Rattus norvegicus [10] was -4%; with Rattus norvegicus [2] it was -3%; in the test on Rattus norvegicus [3], 7%.
In the case of `Fc1ccc(-c2nc3n(c2-c2ccncc2)CCS3)cc1`, the Stimulation in the test with Mus musculus [9] is recorded as 69%. In addition, the inhibition in vivo at 50 mg/kg in the test on Rattus norvegicus [1] amounted to 27%; in the test on Rattus norvegicus [5], 44%; in the test on Rattus norvegicus [11], 38%.

A word on the inhibition in vivo: it is the change of the read-out against control, counted positive when it falls.
